Results reported in publication PMC11333997 (RSC Advances, 2024).

Tests used:
[1] = tested on: WI-38 normal human lung fibroblast cells; assay: MTT cytotoxicity on normal fibroblast cell line; type: cell-based; details: WI-38, read-out: IC50 WI-38
[2] = tested on: HEPG-2 hepatocellular carcinoma cells; assay: MTT in vitro anti-tumor screening; type: cell-based; details: Homo sapiens, HepG2, read-out: IC50 HEPG-2
[3] = tested on: HCT-116 cells; assay: Flow cytometry cell cycle analysis; type: cell-based, human
Method in brief: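 HCT-116 cells exposed to the test compound for 24 h, with DMSO as control. Cells were stained with propidium iodide, and DNA ploidy was analysed on a FACSCalibur flow cytometer. The percentage of cells in G0–G1, S and G2-M phases was reported.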

[4] = target: EGFR (Homo sapiens, UniProt P00533); assay: In vitro EGFR kinase inhibition assay; type: biochemical
Sequence of EGFR (P00533 25-1210): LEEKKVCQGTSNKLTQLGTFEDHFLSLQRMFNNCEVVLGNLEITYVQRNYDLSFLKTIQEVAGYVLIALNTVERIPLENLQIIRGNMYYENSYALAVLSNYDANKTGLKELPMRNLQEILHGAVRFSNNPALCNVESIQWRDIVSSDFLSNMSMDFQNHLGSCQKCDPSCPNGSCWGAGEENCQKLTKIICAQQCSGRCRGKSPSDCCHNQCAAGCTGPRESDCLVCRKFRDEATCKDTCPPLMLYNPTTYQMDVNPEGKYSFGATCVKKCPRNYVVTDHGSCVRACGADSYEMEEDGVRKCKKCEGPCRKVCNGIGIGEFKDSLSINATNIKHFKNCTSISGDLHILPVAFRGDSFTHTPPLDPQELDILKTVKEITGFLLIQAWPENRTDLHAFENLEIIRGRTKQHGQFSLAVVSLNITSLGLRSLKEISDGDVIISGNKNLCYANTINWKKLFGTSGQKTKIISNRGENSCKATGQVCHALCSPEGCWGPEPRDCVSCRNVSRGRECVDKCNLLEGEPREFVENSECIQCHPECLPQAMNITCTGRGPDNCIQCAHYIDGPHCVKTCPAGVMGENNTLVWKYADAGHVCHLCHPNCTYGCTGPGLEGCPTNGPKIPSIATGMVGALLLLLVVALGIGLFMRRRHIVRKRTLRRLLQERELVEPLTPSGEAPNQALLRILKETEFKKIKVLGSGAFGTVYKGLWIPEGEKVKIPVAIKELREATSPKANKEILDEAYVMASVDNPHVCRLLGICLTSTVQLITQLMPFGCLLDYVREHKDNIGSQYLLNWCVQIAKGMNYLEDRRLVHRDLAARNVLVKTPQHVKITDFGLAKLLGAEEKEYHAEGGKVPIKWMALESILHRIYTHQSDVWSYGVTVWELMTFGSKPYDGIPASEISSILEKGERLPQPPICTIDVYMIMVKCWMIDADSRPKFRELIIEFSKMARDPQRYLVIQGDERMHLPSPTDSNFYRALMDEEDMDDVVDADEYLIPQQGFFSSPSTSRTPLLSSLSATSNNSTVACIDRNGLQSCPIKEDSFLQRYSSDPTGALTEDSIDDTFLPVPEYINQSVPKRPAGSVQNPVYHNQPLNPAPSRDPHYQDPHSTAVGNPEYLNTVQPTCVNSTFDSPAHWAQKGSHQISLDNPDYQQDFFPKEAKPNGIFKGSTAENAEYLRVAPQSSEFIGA

[5] = target: VEGFR-2 (Homo sapiens, UniProt P35968); assay: biochemical
Sequence of VEGFR-2 (P35968 20-1356): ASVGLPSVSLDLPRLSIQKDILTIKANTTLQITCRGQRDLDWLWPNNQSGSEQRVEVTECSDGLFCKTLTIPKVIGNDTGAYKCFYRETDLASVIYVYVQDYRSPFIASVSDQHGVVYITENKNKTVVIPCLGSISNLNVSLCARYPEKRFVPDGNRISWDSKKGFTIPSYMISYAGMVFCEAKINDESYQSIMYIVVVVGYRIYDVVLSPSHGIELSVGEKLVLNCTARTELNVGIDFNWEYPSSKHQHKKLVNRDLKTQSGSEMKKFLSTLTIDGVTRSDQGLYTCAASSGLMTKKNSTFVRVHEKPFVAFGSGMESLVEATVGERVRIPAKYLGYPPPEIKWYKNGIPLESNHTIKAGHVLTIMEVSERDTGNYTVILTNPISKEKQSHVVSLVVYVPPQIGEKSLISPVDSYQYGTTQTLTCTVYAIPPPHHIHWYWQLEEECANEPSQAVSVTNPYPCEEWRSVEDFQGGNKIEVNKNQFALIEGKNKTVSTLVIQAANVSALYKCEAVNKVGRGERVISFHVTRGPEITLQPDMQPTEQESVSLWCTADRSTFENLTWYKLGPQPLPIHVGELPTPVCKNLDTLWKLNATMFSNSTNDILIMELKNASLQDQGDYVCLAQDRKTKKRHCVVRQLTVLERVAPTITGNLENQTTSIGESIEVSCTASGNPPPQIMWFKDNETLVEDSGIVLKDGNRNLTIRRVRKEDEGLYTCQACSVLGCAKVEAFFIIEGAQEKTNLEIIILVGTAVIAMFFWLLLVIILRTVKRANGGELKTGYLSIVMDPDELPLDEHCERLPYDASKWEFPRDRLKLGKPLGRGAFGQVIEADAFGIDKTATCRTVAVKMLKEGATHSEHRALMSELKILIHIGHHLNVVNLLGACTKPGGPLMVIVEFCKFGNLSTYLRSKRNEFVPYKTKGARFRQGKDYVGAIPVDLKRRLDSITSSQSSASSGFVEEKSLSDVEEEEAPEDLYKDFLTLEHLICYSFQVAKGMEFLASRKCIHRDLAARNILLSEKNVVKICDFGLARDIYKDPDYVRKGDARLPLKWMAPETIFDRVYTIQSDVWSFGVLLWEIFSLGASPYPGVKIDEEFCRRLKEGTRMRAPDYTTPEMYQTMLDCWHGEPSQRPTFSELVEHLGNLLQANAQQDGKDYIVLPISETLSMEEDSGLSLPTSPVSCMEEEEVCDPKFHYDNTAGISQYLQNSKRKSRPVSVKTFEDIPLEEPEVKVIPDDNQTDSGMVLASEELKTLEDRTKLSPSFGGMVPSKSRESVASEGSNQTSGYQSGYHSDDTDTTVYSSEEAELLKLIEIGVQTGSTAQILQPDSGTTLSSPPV

[6] = tested on: HEPG-2, HCT-116 and MCF-7 cell lines; assay: MTT anti-tumor screening, values over the cancer cell line panel; type: cell-based; details: Homo sapiens, read-out: IC50 range over the cancer cell lines
[7] = tested on: MCF-7 breast cancer cells; assay: MTT in vitro anti-tumor screening; type: cell-based, human; details: read-out: IC50 MCF-7, mean of three independent experiments ± SD
[8] = tested on: EGFR/VEGFR-2; assay: EGFR/VEGFR-2 enzyme inhibition, both kinases stated together; type: biochemical; details: compared with the tested analogues (4)

IC50 [2] | Compound | IC50 [1] | other results
46.6 ± 2.6 µM | COc1ccc(NC(=O)NNC(=O)CSc2nc3ccccc3c(=O)n2-c2ccc(Cl)cc2)cc1 [Compound 16, 2-(2-((3-(4-Chlorophenyl)-4-oxo-3,4-dihydroquinazolin-2-yl)thio)acetyl)-N-(4-methoxyphenyl)hydrazinecarboxamide] | 17.8 ± 1.3 µM | –
68.6 ± 3.9 µM | Cc1ccc(NC(=O)NNC(=O)CSc2nc3ccccc3c(=O)n2-c2ccc(Cl)cc2)cc1 [Compound 15, 2-(2-((3-(4-Chlorophenyl)-4-oxo-3,4-dihydroquinazolin-2-yl)thio)acetyl)-N-(p-tolyl)hydrazinecarboxamide] | 43.2 ± 2.5 µM | –
87.3 ± 4.6 µM | COc1ccc(-n2c(SCC(=O)NNC(=O)NCc3ccccc3)nc3ccccc3c2=O)cc1 [Compound 27, N-Benzyl-2-(2-((3-(4-methoxyphenyl)-4-oxo-3,4-dihydroquinazolin-2-yl)thio)acetyl)hydrazinecarboxamide] | > 100 µM | –
63.5 ± 3.7 µM | O=C(CSc1nc2ccccc2c(=O)n1-c1ccc(Cl)cc1)NNC(=O)Nc1ccc(F)cc1 [Compound 13, 2-(2-((3-(4-Chlorophenyl)-4-oxo-3,4-dihydroquinazolin-2-yl)thio)acetyl)-N-(4-fluorophenyl)hydrazinecarboxamide] | 47.5 ± 2.6 µM | –
22.4 ± 1.5 µM | Cc1cccc(C)c1NC(=O)NNC(=O)CSc1nc2ccccc2c(=O)n1-c1ccc(Cl)cc1 [Compound 17, 2-(2-((3-(4-Chlorophenyl)-4-oxo-3,4-dihydroquinazolin-2-yl)thio)acetyl)-N-(2,6-dimethylphenyl)hydrazinecarboxamide] | 89.4 ± 4.7 µM | –
3.92 ± 0.2 µM | Cc1ccc(-n2c(SCC(=O)NNC(=O)Nc3ccccc3)nc3ccccc3c2=O)cc1 [Compound 4, 2-(2-((4-Oxo-3-(p-tolyl)-3,4-dihydroquinazolin-2-yl)thio)acetyl)-N-phenylhydrazinecarboxamide] | 45.6 ± 2.4 µM | Cell cycle distribution G2-M ([3]; at IC50 concentration, 24 h, control 19.54%): 8.65%; Cell cycle distribution S ([3]; at IC50 concentration, 24 h, control 36.53%): 36.18%; Cell cycle distribution G0–G1 ([3]; at IC50 concentration, 24 h, control 43.93%): 55.17%; cell cycle arrest phase ([3]; flow cytometry): G1 phase; IC50 [4]: 49 ± 2 nM; IC50 [5]: 54 ± 2 nM; IC50 [6]: 1.5 to 5.86 µM
58.9 ± 3.4 µM | Cc1ccc(-n2c(SCC(=O)NNC(=O)Nc3ccc(F)cc3)nc3ccccc3c2=O)cc1 [Compound 5, N-(4-Fluorophenyl)-2-(2-((4-oxo-3-(p-tolyl)-3,4-dihydroquinazolin-2-yl)thio)acetyl)hydrazinecarboxamide] | > 100 µM | –
72.8 ± 4 µM | COc1ccc(-n2c(SCC(=O)NNC(=O)Nc3ccc(C(F)(F)F)cc3Cl)nc3ccccc3c2=O)cc1 [Compound 26, N-(2-Chloro-4-(trifluoromethyl)phenyl)-2-(2-((3-(4-methoxyphenyl)-4-oxo-3,4-dihydroquinazolin-2-yl)thio)acetyl)hydrazinecarboxamide] | 30.2 ± 2.1 µM | –
76.4 ± 4.3 µM | Cc1ccc(NC(=O)NNC(=O)CSc2nc3ccccc3c(=O)n2-c2ccc(C)cc2)cc1 [Compound 7, 2-(2-((4-Oxo-3-(p-tolyl)-3,4-dihydroquinazolin-2-yl)thio)acetyl)-N-(p-tolyl)hydrazinecarboxamide] | > 100 µM | –
34.6 ± 2 µM | O=C(CSc1nc2ccccc2c(=O)n1-c1ccc(Cl)cc1)NNC(=O)Nc1ccc(C(F)(F)F)cc1Cl [Compound 18, N-(2-Chloro-4-(trifluoromethyl)phenyl)-2-(2-((3-(4-chlorophenyl)-4-oxo-3,4-dihydroquinazolin-2-yl)thio)acetyl)hydrazinecarboxamide] | 84.4 ± 4.2 µM | –
49.6 ± 2.7 µM | Cc1ccc(-n2c(SCC(=O)NNC(=O)Nc3ccc(C(F)(F)F)cc3Cl)nc3ccccc3c2=O)cc1 [Compound 10, N-(2-Chloro-4-(trifluoromethyl)phenyl)-2-(2-((4-oxo-3-(p-tolyl)-3,4-dihydroquinazolin-2-yl)thio)acetyl)hydrazinecarboxamide] | 86.9 ± 4.4 µM | –
19.5 ± 1.3 µM | O=C(CSc1nc2ccccc2c(=O)n1-c1ccc(Cl)cc1)NNC(=O)Nc1ccccc1 [Compound 12, 2-(2-((3-(4-Chlorophenyl)-4-oxo-3,4-dihydroquinazolin-2-yl)thio)acetyl)-N-phenylhydrazinecarboxamide] | 75.5 ± 4 µM | IC50 [7]: 12.9 ± 1 µM
29.8 ± 1.8 µM | O=C(CSc1nc2ccccc2c(=O)n1-c1ccc(Cl)cc1)NNC(=O)Nc1ccc(Cl)cc1 [Compound 14, N-(4-Chlorophenyl)-2-(2-((3-(4-chlorophenyl)-4-oxo-3,4-dihydroquinazolin-2-yl)thio)acetyl)hydrazinecarboxamide] | 16.7 ± 1.4 µM | –
5.17 ± 0.4 µM | COc1ccc(-n2c(SCC(=O)NNC(=O)Nc3ccccc3)nc3ccccc3c2=O)cc1 [Compound 20, 2-(2-((3-(4-Methoxyphenyl)-4-oxo-3,4-dihydroquinazolin-2-yl)thio)acetyl)-N-phenylhydrazinecarboxamide] | 42.9 ± 2.6 µM | IC50 [4]: 362 ± 14 nM; IC50 [5]: 474 ± 20 nM; fold decrease in binding affinity (EGFR and VEGFR-2) [8]: 9–10 fold; IC50 [6]: 4.42 to 6.39 µM
8.1 ± 0.6 µM | Cc1ccc(-n2c(SCC(=O)NNC(=O)NCc3ccccc3)nc3ccccc3c2=O)cc1 [Compound 11, N-Benzyl-2-(2-((4-oxo-3-(p-tolyl)-3,4-dihydroquinazolin-2-yl)thio)acetyl)hydrazinecarboxamide] | 54.1 ± 3 µM | IC50 [4]: 117 ± 5 nM; IC50 [5]: 156 ± 7 nM
11.5 ± 0.9 µM | COc1ccc(-n2c(SCC(=O)NNC(=O)Nc3ccc(F)cc3)nc3ccccc3c2=O)cc1 [Compound 21, N-(4-Fluorophenyl)-2-(2-((3-(4-methoxyphenyl)-4-oxo-3,4-dihydroquinazolin-2-yl)thio)acetyl)hydrazinecarboxamide] | 27.6 ± 1.9 µM | –
> 100 µM | COc1ccc(NC(=O)NNC(=O)CSc2nc3ccccc3c(=O)n2-c2ccc(C)cc2)cc1 [Compound 8, N-(4-Methoxyphenyl)-2-(2-((4-oxo-3-(p-tolyl)-3,4-dihydroquinazolin-2-yl)thio)acetyl)hydrazinecarboxamide] | 31.8 ± 2.2 µM | –
14.2 ± 1.2 µM | Cc1ccc(-n2c(SCC(=O)NNC(=O)Nc3ccc(Cl)cc3)nc3ccccc3c2=O)cc1 [Compound 6, N-(4-Chlorophenyl)-2-(2-((4-oxo-3-(p-tolyl)-3,4-dihydroquinazolin-2-yl)thio)acetyl)hydrazinecarboxamide] | 66.2 ± 3.9 µM | –
41.3 ± 2.4 µM | COc1ccc(-n2c(SCC(=O)NNC(=O)Nc3ccc(C)cc3)nc3ccccc3c2=O)cc1 [Compound 23, 2-(2-((3-(4-Methoxyphenyl)-4-oxo-3,4-dihydroquinazolin-2-yl)thio)acetyl)-N-(p-tolyl)hydrazinecarboxamide] | 63.9 ± 3.7 µM | –
> 100 µM | COc1ccc(NC(=O)NNC(=O)CSc2nc3ccccc3c(=O)n2-c2ccc(OC)cc2)cc1 [Compound 24, N-(4-Methoxyphenyl)-2-(2-((3-(4-methoxyphenyl)-4-oxo-3,4-dihydroquinazolin-2-yl)thio)acetyl)hydrazinecarboxamide] | 71.4 ± 3.8 µM | –
37.8 ± 2.1 µM | COc1ccc(-n2c(SCC(=O)NNC(=O)Nc3ccc(Cl)cc3)nc3ccccc3c2=O)cc1 [Compound 22, N-(4-Chlorophenyl)-2-(2-((3-(4-methoxyphenyl)-4-oxo-3,4-dihydroquinazolin-2-yl)thio)acetyl)hydrazinecarboxamide] | 15.5 ± 1.2 µM | –
53.1 ± 3 µM | Cc1ccc(-n2c(SCC(=O)NNC(=O)Nc3c(C)cccc3C)nc3ccccc3c2=O)cc1 [Compound 9, N-(2,6-Dimethylphenyl)-2-(2-((4-oxo-3-(p-tolyl)-3,4-dihydroquinazolin-2-yl)thio)acetyl)hydrazinecarboxamide] | 62.2 ± 3.5 µM | –
83.6 ± 4.5 µM | COc1ccc(-n2c(SCC(=O)NNC(=O)Nc3c(C)cccc3C)nc3ccccc3c2=O)cc1 [Compound 25, N-(2,6-Dimethylphenyl)-2-(2-((3-(4-methoxyphenyl)-4-oxo-3,4-dihydroquinazolin-2-yl)thio)acetyl)hydrazinecarboxamide] | 56.4 ± 3.3 µM | –
73.5 ± 4.2 µM | O=C(CSc1nc2ccccc2c(=O)n1-c1ccc(Cl)cc1)NNC(=O)NCc1ccccc1 [Compound 19, N-Benzyl-2-(2-((3-(4-chlorophenyl)-4-oxo-3,4-dihydroquinazolin-2-yl)thio)acetyl)hydrazinecarboxamide] | > 100 µM | –
